Activity calls are given as the source filed them. The rule behind the calls is not given here.
Key:
Oryctolagus cuniculus [1] = species: Oryctolagus cuniculus; assay: Displacement of [3H]estradiol from rabbit estrogen receptor after 24 hrs at 0.1 nM to 10 mM
How it was run: (§1)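 Uterine cytosol from TE buffer (Tris-HCl, 1 mM EDTA, pH 7.4) homogenate by ultracentrifugation. Competitor 0.1 nM–10 mM with constant label ([3H]estradiol 6000 cpm or [3H]progesterone 20000 cpm), 24 h at 4 °C, started by cytosol addition. Bound label isolated; RBA derived against unlabeled estradiol or progesterone standard curves.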

Rattus norvegicus [2] = assay: Uterotropic activity in sc dosed rat administered for 3 days relative to estradiol; format: functional, Uterus
How it was run: (§2)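 Immature female rats, 45–55 g, dosed daily for 3 days with sesame oil suspension (0.1 mL); vehicle controls. Uteri removed, cleaned, weighed (nearest 0.2 mg) next day. Expressed as percent activity relative to estradiol (sc) or ethynylestradiol (oral).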

Rattus norvegicus [3] = assay: Antifertility activity in sc dosed Sprague-Dawley rat assessed as no implantation administered for 5 days measured on day 10; format: functional
How it was run: (§3)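 Mated females dosed in sesame oil (0.1 mL) over 5 days from day 0 of pregnancy (sperm-positive day). Autopsy on day 10 of presumptive pregnancy; normal and resorbing fetuses counted. ED100 = dose (mg/kg/day) giving no implantation sites.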

[4] = target: T1, Progesterone receptor (Oryctolagus cuniculus) (UniProt P06186); assay: Displacement of [3H]progesterone from rabbit progesterone receptor after 24 hrs at 0.1 nM to 10 mM; how it was run: as §1
T1 sequence (whole entry): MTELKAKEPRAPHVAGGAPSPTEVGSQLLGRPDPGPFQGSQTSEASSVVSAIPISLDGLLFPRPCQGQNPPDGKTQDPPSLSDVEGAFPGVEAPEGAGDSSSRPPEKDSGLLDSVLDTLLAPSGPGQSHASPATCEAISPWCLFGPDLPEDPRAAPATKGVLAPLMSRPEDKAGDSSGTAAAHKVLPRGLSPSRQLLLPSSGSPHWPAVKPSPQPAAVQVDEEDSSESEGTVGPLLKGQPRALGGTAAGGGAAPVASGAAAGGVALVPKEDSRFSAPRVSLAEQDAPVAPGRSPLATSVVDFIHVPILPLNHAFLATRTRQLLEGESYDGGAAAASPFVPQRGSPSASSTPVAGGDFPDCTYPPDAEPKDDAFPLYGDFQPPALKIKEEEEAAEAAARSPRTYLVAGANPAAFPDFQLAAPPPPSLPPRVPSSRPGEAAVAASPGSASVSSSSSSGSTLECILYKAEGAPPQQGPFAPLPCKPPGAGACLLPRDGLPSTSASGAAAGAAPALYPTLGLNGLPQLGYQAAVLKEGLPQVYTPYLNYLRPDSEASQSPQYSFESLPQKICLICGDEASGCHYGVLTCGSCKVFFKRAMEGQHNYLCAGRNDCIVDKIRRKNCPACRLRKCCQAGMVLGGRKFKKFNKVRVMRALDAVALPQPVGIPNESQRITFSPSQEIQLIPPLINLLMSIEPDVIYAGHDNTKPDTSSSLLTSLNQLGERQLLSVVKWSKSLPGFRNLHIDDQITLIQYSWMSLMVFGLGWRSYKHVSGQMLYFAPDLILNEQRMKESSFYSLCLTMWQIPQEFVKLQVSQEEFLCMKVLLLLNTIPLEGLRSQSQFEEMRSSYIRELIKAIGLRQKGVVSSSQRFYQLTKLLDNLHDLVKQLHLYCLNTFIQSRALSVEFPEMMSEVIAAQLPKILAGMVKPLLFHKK

Rattus norvegicus [5] = assay: Antiuterotropic activity in rat assessed as D-estradiol-induced increase in uterine weight inhibition of at 5 mg/kg/day, sc administered for 3 days; format: functional, organism-based
How it was run: (§4)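 Immature female rats, 45–55 g, given estradiol together with test compound daily for three consecutive days as sesame oil suspension (0.1 mL); vehicle-only controls. Uteri excised, cleaned and weighed to nearest 0.2 mg the day after last treatment.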

Rattus norvegicus [6] = assay: Antifertility activity in Sprague-Dawley rat assessed as no implantation at 4 mg/kg/day, sc administered for 5 days measured on day 10; format: functional, organism-based; how it was run: as §3
Rattus norvegicus [7] = assay: Antiandrogenic activity in rat assessed as inhibition of androgen stimulation of seminal vesicle at 30 mg/kg/day, sc; format: functional, organism-based
How it was run: (§5)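 Immature, castrated male rats; test compound assessed for ability to inhibit androgen stimulation of seminal vesicle, ventral prostate and levator ani weight.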

Rattus norvegicus [8] = assay: Antiandrogenic activity in rat assessed as inhibition of androgen stimulation of ventral prostate at 30 mg/kg/day, sc; format: functional, organism-based; conditions: Prostate gland; how it was run: as §5
Rattus norvegicus [9] = assay: Antiandrogenic activity in rat assessed as inhibition of androgen stimulation of levator ani weight at 30 mg/kg/day, sc; format: functional, organism-based; how it was run: as §5
Rattus norvegicus [10] = assay: Uterotropic activity in rat at 1 mg/kg/day, sc administered for 3 days relative to ethynylestradiol; conditions: Uterus
Rattus norvegicus [11] = assay: Antifertility activity in Sprague-Dawley rat assessed as no implantation at 10 mg/kg/day, sc administered for 5 days measured on day 10; format: functional, organism-based; how it was run: as §3
Oryctolagus cuniculus [12] = assay: Progestational activity in Clauberg rabbit at 10 mg/kg/day, po; format: functional, organism-based
How it was run: (§6)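 Immature rabbit (Clauberg); uterine stimulation measured for progestational activity, and its antagonism for antiprogestational activity.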

Oryctolagus cuniculus [13] = assay: Antiprogestational activity in Clauberg rabbit at 10 mg/kg/day, po; format: functional, organism-based; how it was run: as §6
Rattus norvegicus [14] = assay: Uterotropic activity in po dosed rat administered for 3 days relative to ethynylestradiol; format: functional, Uterus; how it was run: as §2
Rattus norvegicus [15] = assay: Antiuterotropic activity in rat assessed as D-estradiol-induced increase in uterine weight inhibition of at 10 ug/kg/day, po administered for 3 days; format: functional, organism-based; how it was run: as §4
Rattus norvegicus [16] = assay: Antifertility activity in Sprague-Dawley rat assessed as no implantation at 6.8 mg/kg/day, po administered for 5 days measured on day 10; format: functional, organism-based; how it was run: as §3
Oryctolagus cuniculus [17] = assay: Progestational activity in Clauberg rabbit at 10 mg/kg/day, sc; format: functional, organism-based; how it was run: as §6
Oryctolagus cuniculus [18] = assay: Antiprogestational activity in Clauberg rabbit at 10 mg/kg/day, sc; format: functional, organism-based; how it was run: as §6
Oryctolagus cuniculus [19] = assay: Progestational activity in Clauberg rabbit at 20 mg/kg/day, sc; format: functional, organism-based; how it was run: as §6
Oryctolagus cuniculus [20] = assay: Antiprogestational activity in Clauberg rabbit at 20 mg/kg/day, sc; format: functional, organism-based; how it was run: as §6

## C[C@]12C[C@@H]3CCc4cc(O)ccc4[C@@H]3C[C@@H]1CC[C@@H]2O
Oryctolagus cuniculus [1]
  RBA: 2.9
Rattus norvegicus [2]
  relative binding affinity (RBA): 0.02
Rattus norvegicus [3]
  ED100: 1 mg/kg/day

## C[C@]12C[C@@H]3CCC4=CC(=O)CC[C@H]4[C@@H]3C[C@@H]1CC[C@@H]2O
Oryctolagus cuniculus [1]
  RBA: 0.06
[4]
  RBA: < 0.4
Rattus norvegicus [5]
  Activity: inactive
Rattus norvegicus [6]
  Activity: inactive
Rattus norvegicus [7]
  Activity: inactive
Rattus norvegicus [8]
  Activity: inactive
Rattus norvegicus [9]
  Activity: inactive
Rattus norvegicus [10]
  Activity: inactive

## COc1ccc2c(c1)CC[C@H]1C[C@@]3(C)C(=CC[C@@H]3OC(C)=O)C=C21
Oryctolagus cuniculus [1]
  RBA: < 0.025
[4]
  RBA: < 0.4
Rattus norvegicus [11]
  Activity: inactive

## C#C[C@]1(O)CC[C@H]2C[C@@H]3[C@@H](CCC4=CC(=O)CC[C@H]43)C[C@@]21C
[4]
  RBA: 2
Oryctolagus cuniculus [12]
  Activity: inactive
Oryctolagus cuniculus [13]
  Activity: inactive

## C[C@]12C[C@@H]3CCC4=C(CCC(=O)C4)[C@@H]3C[C@@H]1CC[C@@H]2O
Oryctolagus cuniculus [1]
  RBA: < 0.085
[4]
  RBA: < 0.4
Rattus norvegicus [5]
  Activity: inactive
Rattus norvegicus [6]
  Activity: inactive
Rattus norvegicus [7]
  Activity: inactive
Rattus norvegicus [8]
  Activity: inactive
Rattus norvegicus [9]
  Activity: inactive
Rattus norvegicus [10]
  Activity: inactive

## C#C[C@]1(O)CC[C@H]2C[C@H]3c4ccc(O)cc4CC[C@H]3C[C@@]21C
Oryctolagus cuniculus [1]
  RBA: 4.4
[4]
  RBA: < 0.4
Rattus norvegicus [14]
  relative binding affinity (RBA): 0.18
Rattus norvegicus [15]
  Activity: inactive
Rattus norvegicus [16]
  Activity: inactive

## CC(=O)[C@H]1CC[C@H]2C[C@@H]3[C@@H](CCC4CC(=O)C=C[C@H]43)C[C@@]21C (stereo partly specified)
[4]
  RBA: 1.9
Oryctolagus cuniculus [17]
  Activity: inactive
Oryctolagus cuniculus [18]
  Activity: inactive

## CC(=O)[C@H]1CC[C@H]2C[C@@H]3[C@@H](CCC4=CC(=O)CC[C@H]43)C[C@@]21C
[4]
  RBA: 1.2
Oryctolagus cuniculus [19]
  Activity: inactive
Oryctolagus cuniculus [20]
  Activity: inactive
